Measurements: ChEMBL document CHEMBL4414545, “Beta-Glucuronidase Catalyzes Deconjugation and Activation of Curcumin-Glucuronide in Bone” (J Nat Prod, 2019)
The source made the active and inactive calls. The calls are words filed in the database; no cut-off is given here.

How the values were obtained:
[1] = target: T1, Klotho (Homo sapiens, UniProt Q9UEF7); assay: Prodrug conversion assessed as recombinant human alpha-klotho mediated curcumin-glucuronide hydrolysis incubated for 24 hrs by LC-MS analysis; type: ADME
T1 sequence (Q9UEF7 whole entry): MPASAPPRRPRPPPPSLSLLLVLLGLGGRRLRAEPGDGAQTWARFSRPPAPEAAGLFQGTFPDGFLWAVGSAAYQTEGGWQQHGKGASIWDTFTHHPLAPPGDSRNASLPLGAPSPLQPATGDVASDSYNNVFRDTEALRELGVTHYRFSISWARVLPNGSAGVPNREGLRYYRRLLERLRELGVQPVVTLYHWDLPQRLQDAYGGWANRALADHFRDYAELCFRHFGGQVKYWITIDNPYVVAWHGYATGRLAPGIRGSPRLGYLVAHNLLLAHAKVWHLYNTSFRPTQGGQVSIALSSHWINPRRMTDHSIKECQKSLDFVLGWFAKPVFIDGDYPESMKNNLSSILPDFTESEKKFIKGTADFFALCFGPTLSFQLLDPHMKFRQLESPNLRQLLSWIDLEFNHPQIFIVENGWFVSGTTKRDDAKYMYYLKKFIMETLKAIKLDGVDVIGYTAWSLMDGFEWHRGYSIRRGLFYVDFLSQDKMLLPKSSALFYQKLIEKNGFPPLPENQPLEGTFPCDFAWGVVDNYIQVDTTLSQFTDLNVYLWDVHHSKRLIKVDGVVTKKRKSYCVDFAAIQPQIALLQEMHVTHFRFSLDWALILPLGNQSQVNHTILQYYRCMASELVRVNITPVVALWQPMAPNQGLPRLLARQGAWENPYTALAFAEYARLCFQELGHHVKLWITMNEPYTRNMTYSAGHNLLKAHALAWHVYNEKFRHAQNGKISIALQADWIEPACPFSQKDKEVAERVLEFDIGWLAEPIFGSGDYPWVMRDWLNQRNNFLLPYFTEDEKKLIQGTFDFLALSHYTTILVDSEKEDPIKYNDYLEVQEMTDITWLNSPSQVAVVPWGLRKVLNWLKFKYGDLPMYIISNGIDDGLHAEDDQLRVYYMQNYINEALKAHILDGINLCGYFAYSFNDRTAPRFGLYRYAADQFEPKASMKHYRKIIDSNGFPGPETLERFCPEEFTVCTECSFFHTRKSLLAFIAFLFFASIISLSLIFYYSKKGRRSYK
Procedure, shortened: (§1)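 Recombinant human GUSB or α-klotho, 5 μg/mL (15 nM or 45 nM active enzyme), was incubated with curcumin-glucuronide (459 nM) for 24 h at 37°C at pH 5 in enzyme-optimized buffer. Reactions were stopped with HCl and extracted by HLB. Remaining glucuronide and formed aglycone were measured by LC/MS and expressed as % of enzyme-free control, n=3/group.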

[2] = tested on: RAW264.7; assay: Inhibition of RANKL-induced osteoclastogenesis in murine RAW264.7 cells assessed as formation of TRAP positive multinucleated osteoclasts at 30 uM pretreated for 4 hrs followed by RANKL addition measured after 72 hrs; type: functional, cell-based; conditions: Mus musculus
Procedure, shortened: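 RAW 264.7 cells, used within 10 passages, were seeded at 5×10^3/well in DMEM with 10% FBS and allowed to adhere overnight at 37°C. Cells were pretreated 4 h with aglycone curcumin or curcumin-glucuronide, then given RANKL (50 ng/mL final) for 72 h. TRAP-positive multinucleated osteoclasts were counted, n=4/group.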

[3] = target: T2, Beta-glucuronidase (Mus musculus, UniProt P12265); assay: Prodrug conversion in C57BL/6J mouse bone marrow assessed as beta-glucuronidase mediated stabilization of aglycone curcumin at 0.5 uM administered via oral gavage incubated for 30 mins followed by resuspension in sodium acetate buffer at pH 5 measured after 2 hrs in presence of saccharolactone by LC-MS analysis; type: ADME; conditions: in vivo, pH 5, 0.5 µM
T2 sequence (P12265 whole entry): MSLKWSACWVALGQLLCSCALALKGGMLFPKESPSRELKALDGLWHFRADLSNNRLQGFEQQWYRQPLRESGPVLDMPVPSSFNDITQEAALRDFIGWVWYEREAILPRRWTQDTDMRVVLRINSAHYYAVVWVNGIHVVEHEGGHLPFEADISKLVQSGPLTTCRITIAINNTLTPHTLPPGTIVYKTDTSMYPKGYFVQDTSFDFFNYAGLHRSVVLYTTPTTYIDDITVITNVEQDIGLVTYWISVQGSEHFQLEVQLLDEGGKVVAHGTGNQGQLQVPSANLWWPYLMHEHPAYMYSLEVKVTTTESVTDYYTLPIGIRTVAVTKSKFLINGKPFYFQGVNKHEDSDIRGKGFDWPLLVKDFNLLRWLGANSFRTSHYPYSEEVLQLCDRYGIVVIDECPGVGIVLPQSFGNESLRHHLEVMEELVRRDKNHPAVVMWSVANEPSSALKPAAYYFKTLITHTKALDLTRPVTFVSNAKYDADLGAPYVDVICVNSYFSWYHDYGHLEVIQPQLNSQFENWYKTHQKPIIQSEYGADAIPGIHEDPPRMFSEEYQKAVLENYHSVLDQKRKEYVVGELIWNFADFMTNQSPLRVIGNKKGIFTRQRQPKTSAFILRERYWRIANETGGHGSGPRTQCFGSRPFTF

[4] = target: T3, Beta-glucuronidase (Homo sapiens, UniProt P08236); assay: Prodrug conversion assessed as recombinant human C-terminal His6-tagged beta-glucuronidase mediated curcumin-glucuronide hydrolysis incubated for 24 hrs by LC-MS analysis; type: ADME; conditions: isolated protein; procedure, shortened: as §1
T3 sequence (P08236 whole entry): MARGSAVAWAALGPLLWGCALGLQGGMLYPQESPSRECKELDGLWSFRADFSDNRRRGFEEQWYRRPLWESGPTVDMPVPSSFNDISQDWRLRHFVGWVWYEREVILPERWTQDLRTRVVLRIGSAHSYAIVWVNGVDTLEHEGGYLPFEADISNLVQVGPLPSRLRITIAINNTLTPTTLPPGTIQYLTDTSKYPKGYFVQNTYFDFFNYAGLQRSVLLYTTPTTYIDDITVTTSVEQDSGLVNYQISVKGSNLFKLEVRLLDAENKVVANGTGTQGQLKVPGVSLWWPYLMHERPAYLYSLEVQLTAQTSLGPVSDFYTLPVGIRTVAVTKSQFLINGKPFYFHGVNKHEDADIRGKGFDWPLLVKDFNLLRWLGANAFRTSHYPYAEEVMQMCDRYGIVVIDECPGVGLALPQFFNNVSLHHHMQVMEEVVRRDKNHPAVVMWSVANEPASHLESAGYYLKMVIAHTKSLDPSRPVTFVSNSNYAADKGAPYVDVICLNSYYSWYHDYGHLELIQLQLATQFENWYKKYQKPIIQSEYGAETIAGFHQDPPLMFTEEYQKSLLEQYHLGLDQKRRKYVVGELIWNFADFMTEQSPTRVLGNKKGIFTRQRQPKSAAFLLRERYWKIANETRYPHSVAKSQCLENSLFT

- Drug metabolism [1]: 75%
- Drug metabolism [3]: Metabolite_Detected
- Drug metabolism [4]: > 99%
Structure (SMILES): COc1cc(/C=C/C(=O)CC(=O)/C=C/c2ccc(O[C@@H]3O[C@H](C(=O)O)[C@@H](O)[C@H](O)[C@H]3O)c(OC)c2)ccc1O
- inhibition [2]: inactive
